By inhibition is commonly meant the percentage by which the read-out fell short of the control. The term Ki denotes the dissociation constant of the complex between target and ligand, obtained from inhibition or displacement. Higher therefore signals weaker binding.

Format in all cases: cell-based
The target in assay [1] is T1, Adenosine receptor A2a (Homo sapiens, UniProt P29274). The experiment in a line: Displacement of [3H]ZM241385 from human adenosine A2a receptor expressed in HeLa cells at 10 uM after 30 mins. Put shortly: (§1)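 [3H]ZM241385 specific binding in HeLa cells expressing human A2A receptor. Incubation at 25 °C for 30 min, followed by filtration and beta scintillation counting. Output is Ki (nM) or % inhibition at the single test concentration. Values are means of four separate assays, each performed in triplicate.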
T1 sequence (P29274 whole entry): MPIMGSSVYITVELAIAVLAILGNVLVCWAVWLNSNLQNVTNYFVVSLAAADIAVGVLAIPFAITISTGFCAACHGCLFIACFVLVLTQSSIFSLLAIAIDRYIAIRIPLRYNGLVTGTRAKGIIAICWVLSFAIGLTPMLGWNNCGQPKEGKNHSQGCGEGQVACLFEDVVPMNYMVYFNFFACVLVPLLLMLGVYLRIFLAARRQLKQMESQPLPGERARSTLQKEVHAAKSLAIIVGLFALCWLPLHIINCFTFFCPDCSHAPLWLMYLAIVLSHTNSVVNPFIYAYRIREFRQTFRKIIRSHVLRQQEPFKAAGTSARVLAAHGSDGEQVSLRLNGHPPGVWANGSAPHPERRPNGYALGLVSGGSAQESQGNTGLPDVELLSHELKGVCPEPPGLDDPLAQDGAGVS
A general note: Displacement assays read how much labelled ligand stays bound in the presence of the test substance.

The target in assay [2] is T2, Adenosine receptor A3 (Homo sapiens) (UniProt P0DMS8).
T2 sequence (whole entry): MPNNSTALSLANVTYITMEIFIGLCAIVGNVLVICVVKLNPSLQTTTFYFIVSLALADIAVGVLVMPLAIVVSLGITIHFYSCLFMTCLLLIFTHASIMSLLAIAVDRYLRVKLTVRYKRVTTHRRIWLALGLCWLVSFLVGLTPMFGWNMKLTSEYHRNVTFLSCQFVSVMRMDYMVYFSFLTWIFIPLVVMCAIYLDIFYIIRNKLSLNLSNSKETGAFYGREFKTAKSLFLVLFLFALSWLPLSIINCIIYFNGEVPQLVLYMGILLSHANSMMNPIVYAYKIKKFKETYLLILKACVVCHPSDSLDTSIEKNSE
The assay can be described thus: Displacement of [3H]NECA from human adenosine A3 receptor expressed in HeLa cells at 10 uM after 180 mins. In a few lines:
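HeLa cells expressing human A3 receptor, with displacement of [3H]NECA. Incubated at 25 °C for 180 min, then filtered and counted by beta scintillation. Ki (nM) or percentage inhibition at the single test concentration. Means of four assays, each in triplicate.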

Another assay addresses T3, Adenosine receptor A1 (Homo sapiens, UniProt P30542).
T3 sequence (P30542 whole entry): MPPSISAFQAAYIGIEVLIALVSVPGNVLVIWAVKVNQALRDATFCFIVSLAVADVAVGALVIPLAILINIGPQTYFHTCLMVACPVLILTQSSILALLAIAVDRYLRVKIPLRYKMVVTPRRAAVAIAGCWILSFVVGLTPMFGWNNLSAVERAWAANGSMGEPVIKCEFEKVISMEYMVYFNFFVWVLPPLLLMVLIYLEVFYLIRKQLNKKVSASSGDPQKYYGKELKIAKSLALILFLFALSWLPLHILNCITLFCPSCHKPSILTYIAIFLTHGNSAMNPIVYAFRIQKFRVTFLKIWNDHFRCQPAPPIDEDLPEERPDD
The experiment in a line: Displacement of [3H]DPCPX from human adenosine A1 receptor expressed in CHO-A1 cells after 60 mins. Put shortly:
(§2)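 Competition binding on membranes from CHO cells expressing human A1 receptor, labelled with 2 nM [3H]DPCPX. Non-specific binding defined with (R)-PIA. Incubation at 25 °C for 60 min, then filtration and beta scintillation counting. Result given as Ki (nM) or % inhibition at the single test concentration. Means of four separate assays, each in triplicate.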

Assay [3] addresses T4, Adenosine receptor A2b (Homo sapiens) (UniProt P29275).
T4 sequence (whole entry): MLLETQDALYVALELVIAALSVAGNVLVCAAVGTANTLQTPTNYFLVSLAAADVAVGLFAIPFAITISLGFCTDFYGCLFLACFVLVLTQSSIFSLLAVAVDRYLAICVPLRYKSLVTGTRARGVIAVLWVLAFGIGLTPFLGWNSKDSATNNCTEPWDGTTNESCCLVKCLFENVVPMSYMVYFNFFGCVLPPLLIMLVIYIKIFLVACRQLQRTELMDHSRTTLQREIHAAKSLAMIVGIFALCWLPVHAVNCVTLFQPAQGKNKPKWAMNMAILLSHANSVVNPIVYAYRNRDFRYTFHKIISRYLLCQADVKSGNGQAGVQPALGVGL
The assay can be described thus: Displacement of [3H]DPCPX from human adenosine A2b receptor expressed in HEK293 cells at 10 uM after 30 mins. In a few lines: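 Human A2B receptor expressed in HEK-293 cells, with displacement of [3H]DPCPX. Incubated at 25 °C for 30 min, then filtered and counted by beta scintillation. Reported as Ki (nM) or percentage inhibition at the single test concentration. Means of four independent assays, each run in triplicate.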

The target of assay [4] is T5, Adenosine receptor A1 (Homo sapiens) (UniProt P30542).
T5 sequence (whole entry): T3 sequence (P30542 whole entry)
The assay can be described thus: Displacement of [3H]DPCPX from human adenosine A1 receptor expressed in CHO-A1 cells at 10 uM after 60 mins. Put shortly:
as §2

The target in assay [5] is T1, Adenosine receptor A2a. The experiment in a line: Displacement of [3H]ZM241385 from human adenosine A2a receptor expressed in HeLa cells after 30 mins. In a few lines:
as §1

The structures appear in SMILES notation. Active and inactive are the calls of the source. The rule behind the calls is not given here.

On to `O=c1c2ncn3nc(-c4ccccc4)cc3c2c(-c2ccc(F)cc2)nn1Cc1ccccc1`, for which the inhibition result (on Adenosine receptor A2a [1]; in assay [2]; in assay [3]) was “inactive” in each case. On Adenosine receptor A1, the inhibition constant (Ki) amounted to 252 nM.
For the compound `O=c1c2ncn3nc(-c4ccsc4)cc3c2c(-c2cccc(F)c2)nn1Cc1ccccc1`, the inhibition entry (at Adenosine receptor A2a [1]; in assay [2]; in assay [3]) was “inactive” throughout. Also, the inhibitory constant (Ki) at Adenosine receptor A1 was determined as 189 nM.
Take `O=c1c2ncn3nc(-c4ccsc4)cc3c2c(-c2ccc(F)cc2)nn1Cc1ccccc1`: the inhibition result (on Adenosine receptor A2a [1]; in assay [2]; in assay [3]) was “inactive” each time. Also, the affinity on Adenosine receptor A1 corresponds to a Ki of 123 nM.
As to `CC(C)c1nc2c(=O)n(Cc3ccccc3)nc(-c3ccccc3)c2c2cc(-c3ccccc3)nn12`, the inhibition result (on Adenosine receptor A2a [1]; in assay [2]; in assay [3]) was “inactive” in each case. In assay [4], this compound showed an inhibition of less than 50%.
Turning to `CCc1nc2c(=O)n(Cc3ccccc3)nc(-c3ccc(F)cc3)c2c2cc(-c3ccccc3)nn12`, the inhibition result (on Adenosine receptor A2a [1]; in assay [2]; in assay [3]) was “inactive” in each case. The inhibition in assay [4] is less than 50%.
`CCc1nc2c(=O)n(Cc3ccccc3)nc(-c3cccc(F)c3)c2c2cc(-c3ccccc3)nn12`: the inhibition result (at Adenosine receptor A2a [1]; in assay [2]; in assay [3]) was “inactive” each time. Further, the inhibition in assay [4] was less than 50%.
Regarding `Cc1nn(Cc2ccccc2)c(=O)c2nc(C)n3nccc3c12`, the inhibition (on Adenosine receptor A2a [1]; in assay [4]; in assay [2]; in assay [3]) was less than 50% each time.
Consider `Cc1nn(C(C)c2ccccc2)c(=O)c2ncn3nc(-c4ccccc4)cc3c12` (stereo unspecified), for which the inhibition (on Adenosine receptor A2a [1]; in assay [2]; in assay [3]) was less than 50% in each case. Moreover, the Ki on Adenosine receptor A1 came to 475 nM.
On to `CCc1nc2c(=O)n(Cc3ccccc3)nc(-c3ccncc3)c2c2cc(-c3ccccc3)nn12`, for which the inhibition result in assay [2] and in assay [3] was “inactive” throughout. Moreover, the Ki at Adenosine receptor A1 is 71.8 nM; on Adenosine receptor A2a [5] it was 2490 nM.
Regarding `Cc1nn(Cc2ccccc2)c(=O)c2nnn3nc(-c4ccccc4)cc3c12`, the inhibition (at Adenosine receptor A2a [1]; in assay [4]; in assay [2]; in assay [3]) was less than 50% throughout.
For `Cc1nn(Cc2ccccc2)c(=O)c2nc(C)n3nc(-c4ccccc4)cc3c12`, the inhibition (on Adenosine receptor A2a [1]; in assay [2]; in assay [3]) was less than 50% throughout. Moreover, the affinity at Adenosine receptor A1, expressed as Ki, was 3250 nM.
`Cc1nc2c(=S)n(Cc3ccccc3)nc(-c3ccncc3)c2c2cc(-c3ccccc3)nn12`: the inhibition entry in assay [2] and in assay [3] was “inactive” in each case. The inhibitory constant (Ki) amounted to 267 nM on Adenosine receptor A1 and 572 nM on Adenosine receptor A2a [5].
For the compound `CCCc1nc2c(=O)n(Cc3ccccc3)nc(-c3ccccc3)c2c2cc(-c3ccccc3)nn12`, the inhibition entry (at Adenosine receptor A2a [1]; in assay [2]; in assay [3]) was “inactive” each time. In addition, affinity at Adenosine receptor A1 was put at a Ki of 563 nM.
As to `CC(C)c1nc2c(=O)n(Cc3ccccc3)nc(-c3ccncc3)c2c2cc(-c3ccccc3)nn12`, the inhibition entry in assay [2] and in assay [3] was “inactive” throughout. Also, the results for the Ki at Adenosine receptor A1 and at Adenosine receptor A2a [5] were 192 nM and 5190 nM, respectively.
Turning to `Cc1nc2c(=O)n(Cc3ccccc3)nc(-c3cccc(F)c3)c2c2cc(-c3ccccc3)nn12`, the inhibition result (on Adenosine receptor A2a [1]; in assay [2]; in assay [3]) was “inactive” in each case. Besides, at Adenosine receptor A1, the inhibition constant (Ki) was 3240 nM.
As to `Cc1nn(Cc2ccccc2)c(=O)c2ncn3nccc3c12`, the inhibition (on Adenosine receptor A2a [1]; in assay [4]; in assay [2]; in assay [3]) was less than 50% in each case.
With `CCc1nc2c(=O)n(C(C)c3ccccc3)nc(C)c2c2cc(-c3ccccc3)nn12` (stereo unspecified), the inhibition (at Adenosine receptor A2a [1]; in assay [2]; in assay [3]) was less than 50% in each case. This compound also returned a Ki on Adenosine receptor A1 of 2380 nM.
Turning to `Cc1nc2c(SCc3ccccc3)nnc(-c3ccncc3)c2c2cc(-c3ccccc3)nn12`, the inhibition (on Adenosine receptor A2a [1]; in assay [4]) was less than 50% each time. In addition, the inhibition result in assay [2] and in assay [3] was “inactive” each time.
As for `O=c1c2ncn3nc(-c4ccccc4)cc3c2c(-c2cccc(F)c2)nn1Cc1ccccc1`, the inhibition entry (at Adenosine receptor A2a [1]; in assay [2]; in assay [3]) was “inactive” in each case. Besides, the affinity on Adenosine receptor A1, expressed as Ki, was 92.7 nM.
Regarding `CCCc1nc2c(=O)n(Cc3ccccc3)nc(-c3ccncc3)c2c2cc(-c3ccccc3)nn12`, the inhibition entry in assay [2] and in assay [3] was “inactive” in each case. Further, the inhibition constant (Ki) at Adenosine receptor A1 stood at 28.3 nM; on Adenosine receptor A2a [5], 772 nM.
Regarding `O=c1c2ncn3nc(-c4ccccc4)cc3c2c(-c2ccccc2)nn1Cc1ccccc1`, the inhibition entry (at Adenosine receptor A2a [1]; in assay [2]; in assay [3]) was “inactive” each time. This compound displayed an inhibition constant Ki on Adenosine receptor A1 of 1430 nM.
Take `Cc1nc2c(=O)n(Cc3ccccc3)nc(-c3ccccc3)c2c2cc(-c3ccccc3)nn12`: the inhibition result (on Adenosine receptor A2a [1]; in assay [2]; in assay [3]) was “inactive” each time. The compound further returned a Ki at Adenosine receptor A1 of 1590 nM.
Take `O=c1c2nc(C(F)(F)F)n3nc(-c4ccccc4)cc3c2c(-c2ccc(F)cc2)nn1Cc1ccccc1`: the inhibition entry (at Adenosine receptor A2a [1]; in assay [2]; in assay [3]) was “inactive” throughout. For the same compound, in assay [4], the inhibition was less than 50%.
As for `Fc1ccc(-c2nnc(Cl)c3ncn4nc(-c5ccccc5)cc4c23)cc1`, the inhibition entry (at Adenosine receptor A2a [1]; in assay [2]; in assay [3]) was “inactive” in each case. The compound further returned an inhibition in assay [4] of less than 50%.
For `CCc1nc2c(=O)n(Cc3ccccc3)nc(-c3ccccc3)c2c2cc(-c3ccccc3)nn12`, the inhibition entry (on Adenosine receptor A2a [1]; in assay [2]; in assay [3]) was “inactive” throughout. For the same compound, at Adenosine receptor A1, the Ki was found to be 2440 nM.
Consider `Cc1nc2c(=O)n(Cc3ccccc3)nc(Cl)c2c2cc(-c3ccccc3)nn12`, for which the inhibition in assay [2] and in assay [3] was less than 50% throughout. The inhibition constant Ki on Adenosine receptor A1 came out at 1620 nM; on Adenosine receptor A2a [5], 3150 nM.
Regarding `Cc1nc2c(=O)n(Cc3ccccc3)nc(-c3ccc(F)cc3)c2c2cc(-c3ccccc3)nn12`, the inhibition entry (at Adenosine receptor A2a [1]; in assay [2]; in assay [3]) was “inactive” each time. The same compound showed an inhibition in assay [4] of less than 50%.
Consider `CCc1nc2c(=O)n(Cc3ccccc3)nc(-c3cccc(F)c3)c2c2cc(-c3ccsc3)nn12`, for which the inhibition entry (at Adenosine receptor A2a [1]; in assay [2]; in assay [3]) was “inactive” throughout. This compound registered an inhibition in assay [4] of less than 50%.
As for `Cc1nc2c(=O)n(Cc3ccccc3)nc(-c3cccc(F)c3)c2c2cc(-c3ccsc3)nn12`, the inhibition entry (on Adenosine receptor A2a [1]; in assay [2]; in assay [3]) was “inactive” in each case. This compound showed an inhibition in assay [4] of less than 50%.

The record behind these values is ChEMBL document CHEMBL1275345, “Pyrazolo[1',5':1,6]pyrimido[4,5-d]pyridazin-4(3H)-ones as selective human A(1) adenosine receptor ligands” (Bioorg Med Chem, 2010).
